ChEMBL document CHEMBL2321851, “Synthesis and biological evaluation of novel coumarin-pyrazoline hybrids endowed with phenylsulfonyl moiety as antitumor agents” (Eur J Med Chem, 2013)
Active and inactive are the calls of the source.

What was measured:
Format in all cases: functional, cell-based
T47D = experiment: Growth inhibition of human T47D cells at 10 uM after 48 hrs by sulforhodamine B assay
In short: (§1)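 NCI-60 one-dose primary screen at 10^-5 M. Cells were grown in RPMI 1640 with 5% FBS and 2 mM L-glutamine and plated at 5,000–40,000 cells/well depending on doubling time. After 24 h preincubation at 37 °C in 5% CO2, drug was added for 48 h. Cells were fixed with TCA and stained with SRB, and absorbance was read at 515 nm. Values are growth percent versus untreated control.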

BT-549 = experiment: Growth inhibition of human BT549 cells at 10 uM after 48 hrs by sulforhodamine B assay
In short: (§2)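 Single-dose primary screen at 10^-5 M across the ~60-line panel grown in RPMI 1640 with 5% FBS and 2 mM glutamine, 48 h exposure at 37 °C. Cells TCA-fixed and SRB-stained, absorbance at 515 nm. Output is percent growth of treated versus untreated control cells.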

MDA-MB-231 = experiment: Growth inhibition of human MDA-MB-231 cells at 10 uM after 48 hrs by sulforhodamine B assay; in short: as §2
MCF7 = experiment: Growth inhibition of human MCF7 cells at 10 uM after 48 hrs […]
PC-3 = experiment: Growth inhibition of human PC3 cells at 10 uM after 48 hrs by sulforhodamine B assay
In short: (§3)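 NCI-60 one-dose primary screen at 10^-5 M. Cells grown in RPMI 1640 with 5% FBS and 2 mM L-glutamine and plated by doubling time. Preincubated 24 h at 37 °C under 5% CO2. Drug exposure 48 h. Cells fixed with cold TCA and stained with 0.4% SRB; absorbance read at 515 nm. Reported as percent growth of treated versus untreated control.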

CAKI-1 = experiment: Growth inhibition of human Caki1 cells at 10 uM after 48 hrs by sulforhodamine B assay; in short: as §2
RXF 393 = experiment: Growth inhibition of human RXF393 cells at 10 uM after 48 hrs by sulforhodamine B assay; in short: as §3
SK-OV-3 = experiment: Growth inhibition of human SKOV3 cells at 10 uM after 48 hrs by sulforhodamine B assay; in short: as §3
UACC-257 = experiment: Growth inhibition of human UACC257 cells at 10 uM after 48 hrs by sulforhodamine B assay; in short: as §1
SK-MEL-28 = experiment: Growth inhibition of human SK-MEL-28 cells at 10 uM after 48 hrs by sulforhodamine B assay; in short: as §3
U-251 = experiment: Growth inhibition of human U251 cells at 10 uM after 48 hrs by sulforhodamine B assay; in short: as §1
SF-295 = experiment: Growth inhibition of human SF295 cells at 10 uM after 48 hrs by sulforhodamine B assay; in short: as §3
SW-620 = experiment: Growth inhibition of human SW620 cells at 10 uM after 48 hrs by sulforhodamine B assay; in short: as §1
HCT-15 = experiment: Growth inhibition of human HCT15 cells at 10 uM after 48 hrs by sulforhodamine B assay; in short: as §2

Measured: growth inhibition (GI)

COc1ccc2ccc(=O)oc2c1C1=NN(S(=O)(=O)c2ccccc2)C(c2cccs2)C1 (configuration not stated)
inactive: all assays above

COc1ccc2ccc(=O)oc2c1C1=NN(S(=O)(=O)c2ccccc2)C(c2ccc(C)o2)C1 (configuration not stated)
inactive: all assays above

COc1ccc2ccc(=O)oc2c1C1=NN(S(=O)(=O)c2ccccc2)C(c2ccc(SC)cc2)C1 (configuration not stated)
inactive: all assays above
